Source: ChEMBL document CHEMBL2331205, “Anti-hepatitis B virus and anti-cancer activities of novel isoflavone analogs” (Eur J Med Chem, 2013)
pIC50: −log10 of the molar value.

How the values were obtained:
[1] = test system: Hepatitis B virus; assay: Antiviral activity against HBV infected in human HepG2(2.2.15) cells assessed as inhibition of HBsAg production after 9 days by ELISA; format: functional, organism-based; conditions: HepG2 2.2.15, 216 h
How it was run: (§1)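 HepG2 2.2.15 cells (HBV-producing) given a range of compound concentrations for nine days; culture supernatants collected and HBsAg or HBeAg levels measured by ELISA. IC50 taken as the concentration giving 50% inhibition of antigen level.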

[2] = test system: Hepatitis B virus; assay: Antiviral activity against HBV infected in human HepG2(2.2.15) cells assessed as inhibition of viral replication after 9 days by fluorescence PCR method; format: functional, organism-based; conditions: HepG2 2.2.15, 216 h
How it was run: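 HepG2 2.2.15 cells given a range of compound concentrations for nine days; HBV DNA quantified by fluorescence PCR. IC50 taken as the concentration giving 50% inhibition of HBV DNA replication.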

[3] = Selectivity index, ratio of CC50 for human HepG2(2.2.15) cells to IC50 for HBV infected in human HepG2(2.2.15) cells assessed as inhibition of viral replication; format: functional
How it was run: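 Selectivity index calculated as CC50 in HepG2 2.2.15 cells (MTT, 9-day exposure) divided by IC50 for HBV DNA reduction measured by fluorescence PCR after 9 days.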

[4] = Growth inhibition of human L02 cells after 48 hrs by MTT assay; format: functional, cell-based; conditions: L02, 48 h
How it was run: (§2)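 Cells seeded at 8000/well, treated 24 h later in duplicate with a range of concentrations (DMSO stock 10 g/L diluted in fresh medium), 48 h at 37 °C, 5% CO2. MTT (5 mg/ml in PBS) added for 4 h, formazan dissolved in DMSO, absorbance read at 570 nm. IC50 is the concentration giving 50% survival.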

[5] = test system: A549; assay: Growth inhibition of human A549 cells after 48 hrs by MTT assay; format: functional, cell-based; conditions: A549, 48 h; how it was run: as §2
[6] = test system: Huh-7; assay: Growth inhibition of human HuH7 cells after 48 hrs by MTT assay; format: functional, cell-based; conditions: Huh-7, 48 h; how it was run: as §2
[7] = Growth inhibition of human QGY7701 cells after 48 hrs by MTT assay; format: functional; conditions: QGY7701, 48 h; how it was run: as §2
[8] = test system: HeLa; assay: Growth inhibition of human HeLa cells after 48 hrs by MTT assay; format: functional, cell-based; how it was run: as §2
[9] = Cytotoxicity against human HepG2(2.2.15) cells compound treated for 48 hrs followed by incubation for 9 days by MTT assay; format: cell-based
How it was run: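 HepG2 2.2.15 cells kept 48 h in plates before adding compounds (DMSO stocks serially diluted in medium), then incubated at 37 °C for 9 days. Media-only wells as blank. MTT (5 g/L) added 4 h before lysis in 10% SDS/50% DMF, pH 7.2; OD at 570 nm gives percent cell death; CC50 derived.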

[10] = test system: Hepatitis B virus; assay: Antiviral activity against HBV infected in human HepG2(2.2.15) cells assessed as inhibition of HBeAg production after 9 days by ELISA; format: functional, organism-based; conditions: HepG2 2.2.15, 216 h; how it was run: as §1
[11] = Selectivity index, ratio of CC50 for human HepG2(2.2.15) cells to IC50 for HBV infected in human HepG2(2.2.15) cells assessed as inhibition of HBsAg production; format: functional
How it was run: (§3)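 Selectivity index calculated as CC50 in HepG2 2.2.15 cells (MTT, 9-day exposure) divided by IC50 for HBeAg or HBsAg reduction (ELISA of 9-day supernatants).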

[12] = Selectivity index, ratio of CC50 for human HepG2(2.2.15) cells to IC50 for HBV infected in human HepG2(2.2.15) cells assessed as inhibition of HBeAg production; format: functional; how it was run: as §3

SMILES	pIC50 [1]	pIC50 [2]	Ratio CC50/IC50 [3]	pIC50 [4]	pIC50 [5]	pIC50 [6]	pIC50 [7]	pIC50 [8]	CC50 at 48 h [9]	pIC50 [10]	Ratio CC50/IC50 [11]	Ratio CC50/IC50 [12]
COc1ccc2c(=O)c(/C=C/C(=O)Nc3cccc(C)c3)coc2c1	< 4.00	4.46	15.85	< 3.70	< 4.00	4.81	< 4.00	< 4.00	554 µM	< 4.00	–	–
COc1ccc2c(=O)c(/C=C/C(=O)NCc3ccc(C)cc3)coc2c1	4.08	4.27	4.81	< 3.70	< 4.00	4.84	4.99	< 4.00	257 µM	< 4.00	3.11	–
COc1ccc2c(=O)c(/C=C/C(=O)Nc3ccc(F)cc3)coc2c1	< 4.00	< 4.00	–	< 3.70	4.57	4.47	< 4.00	5.01	743 µM	< 4.00	–	–
COc1ccc2c(=O)c(/C=C/C(=O)NCc3ccc(F)cc3)coc2c1	4.23	4.95	11.84	< 3.70	< 4.00	4.68	5.10	< 4.00	133 µM	< 4.00	2.26	–
COc1ccc2c(=O)c(/C=C/C(=O)NCCc3ccccc3F)coc2c1	4.32	< 4.00	–	< 3.70	4.99	< 4.00	4.09	4.91	457 µM	< 4.00	9.55	–
COc1ccc2c(=O)c(/C=C/C(=O)NCCc3ccc(F)cc3)coc2c1	4.83	< 4.00	–	< 3.70	4.72	4.53	4.60	< 4.00	786 µM	4.83	53.64	53.45
O=C(/C=C/c1coc2cc(O)ccc2c1=O)NCc1ccc(F)cc1	< 4.00	4.48	10.68	< 3.70	< 4.00	< 4.00	< 4.00	< 4.00	357 µM	< 4.00	–	–
O=C(/C=C/c1coc2cc(O)ccc2c1=O)NCc1ccccc1	< 4.00	< 4.00	–	< 3.70	< 4.00	5.33	4.20	< 4.00	436 µM	< 4.00	–	–
COc1ccc(NC(=O)/C=C/c2coc3cc(O)ccc3c2=O)cc1	< 4.00	5.15	139.21	< 3.70	4.89	< 4.00	< 4.00	< 4.00	976 µM	< 4.00	–	–
COc1ccc2c(=O)c(/C=C/C(=O)Nc3ccccc3OC)coc2c1	< 4.00	< 4.00	–	< 3.70	< 4.00	4.49	4.75	< 4.00	1050 µM	< 4.00	–	–
COc1ccc2c(=O)c(/C=C/C(=O)NCc3cccc(F)c3)coc2c1	4.08	4.12	6.3	< 3.70	4.57	5.00	4.54	4.75	475 µM	< 4.00	5.67	–
Cc1ccccc1NC(=O)/C=C/c1coc2cc(O)ccc2c1=O	< 4.00	< 4.00	–	< 3.70	< 4.00	4.95	5.03	5.06	374 µM	< 4.00	–	–
O=C(/C=C/c1coc2cc(O)ccc2c1=O)NCCc1ccc(F)cc1	4.84	< 4.00	–	< 3.70	5.16	< 4.00	< 4.00	< 4.00	102 µM	4.81	7.03	6.64
CCOc1ccc(NC(=O)/C=C/c2coc3cc(OC)ccc3c2=O)cc1	< 4.00	< 4.00	–	< 3.70	< 4.00	5.49	< 4.00	< 4.00	460 µM	< 4.00	–	–
COc1ccc(NC(=O)/C=C/c2coc3cc(OC)ccc3c2=O)cc1	< 4.00	4.85	50.38	< 3.70	4.64	< 4.00	< 4.00	4.89	718 µM	< 4.00	–	–
COc1ccc2c(=O)c(/C=C/C(=O)Nc3cc(C)ccc3C)coc2c1	< 4.00	< 4.00	–	< 3.70	4.81	4.95	< 4.00	4.23	1100 µM	< 4.00	–	–
COc1ccc2c(=O)c(/C=C/C(=O)NCCc3cccc(F)c3)coc2c1	< 4.00	< 4.00	–	< 3.70	5.01	5.05	4.63	4.82	1030 µM	< 4.00	–	–
COc1ccc2c(=O)c(/C=C/C(=O)Nc3ccc(C)cc3)coc2c1	< 4.00	4.55	34.69	< 3.70	4.76	< 4.00	4.41	4.62	979 µM	< 4.00	–	–
COc1cccc(NC(=O)/C=C/c2coc3cc(OC)ccc3c2=O)c1	< 4.00	< 4.00	–	< 3.70	4.89	4.95	4.41	4.72	1130 µM	< 4.00	–	–
O=c1[nH]cc(F)c(=O)[nH]1 [FLUOROURACIL]	–	–	–	–	–	4.80	–	–	–	–	–	–
COc1ccc2c(=O)c(/C=C/C(=O)NCc3ccccc3)coc2c1	< 4.00	4.25	6.62	< 3.70	4.93	4.87	< 4.00	4.48	376 µM	< 4.00	–	–
COc1ccc2c(=O)c(/C=C/C(=O)Nc3ccccc3Cl)coc2c1	< 4.00	< 4.00	–	< 3.70	4.52	4.23	4.64	4.65	1010 µM	< 4.00	–	–
COc1ccc2c(=O)c(/C=C/C(=O)NCc3ccccc3F)coc2c1	4.28	4.16	2.13	< 3.70	< 4.00	5.07	4.47	< 4.00	146 µM	< 4.00	2.8	–
